Peptide text beside a SMILES is read from it. * marks the point of attachment. X1 = O=C(c1ncn2c(=O)n(CCCl)nnc12)*

One may read the IC50 as the concentration that gives 50% inhibition. A high value points to a need for much substance.

Holding throughout (type): functional, cell-based
Assay [1] in a line: In vitro cytotoxicity against mouse TLX5 lymphoma cells. Put shortly:
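TLX5 lymphoma cells kept in exponential growth at 2 × 10⁴ cells/mL in RPMI 1640 with 15% fetal calf serum. Cells were dosed with drug in DMSO (10 μL per 2 mL well), triplicate wells per concentration, with DMSO-only controls. After 72 h at 37 °C under 5% CO₂, cells were Coulter-counted. IC₅₀ was taken from % of control growth plots as the mean of two determinations.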

The nature of assay [2]: In vitro cytotoxicity against human xeroderma pigmentosum fibroblast cells HMGZip (mer-). Put shortly:
(§1)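 Xeroderma pigmentosum fibroblasts HMGZip 1a (Mer⁻) and HMGhAT 2b (Mer⁺) grown in MEM, plated at 1000 cells/well, and assayed by the method of Baer et al.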

Assay [3] in a line: In vitro cytotoxicity against human xeroderma pigmentosum fibroblast cells […] (mer+). In outline: as §1

Compound `COC(=O)[C@@H](NC(=O)[C@H](C)NC(=O)c1ncn2c(=O)n(CCCl)nnc12)C(C)C` yielded an IC50 in assay [1] of 6.9 µM.

In assay [2], `CC(C)C[C@@H](NC(=O)c1ncn2c(=O)n(CCCl)nnc12)C(=O)O` returned a concentration for half-maximal inhibition (IC50) of 57 µM.

`COC(=O)C(CCCCN)NC(=O)c1ncn2c(=O)n(CCCl)nnc12` (stereo not drawn) showed an IC50 in assay [2] of 68 µM. The compound `NC(=O)CNC(=O)c1ncn2c(=O)n(CCCl)nnc12` displayed an IC50 in assay [1] of 34 µM. In turn, `C[C@@H](NC(=O)c1ncn2c(=O)n(CCCl)nnc12)C(=O)O` had a half-maximal inhibitory concentration (IC50) in assay [2] of 198 µM. In assay [1], `COC(=O)C(CO)NC(=O)c1ncn2c(=O)n(CCCl)nnc12` (stereo not drawn) gave a 50% inhibitory concentration (IC50) of 5 µM. With `COC(=O)C(C)NC(=O)c1ncn2c(=O)n(CCCl)nnc12` (stereo not drawn), the midpoint of inhibition in assay [1], the IC50, lay at 1.5 µM. Same read-out and setting: for `CC(C)(C)NC(=O)c1ncn2c(=O)n(CCCl)nnc12` the value was 2 µM; for `O=C(O)c1ncn2c(=O)n(CCCl)nnc12`, 15.8 µM; for `COC(=O)C(CCSC)NC(=O)c1ncn2c(=O)n(CCCl)nnc12` (stereo not drawn), 50 µM. As to `CC(C)[C@H](NC(=O)[C@@H](NC(=O)c1ncn2c(=O)n(CCCl)nnc12)[C@@H](C)O)C(=O)NCC(=O)O`, the IC50 in assay [2] was 437 µM; in assay [3], more than 500 µM. `COC(=O)C(Cc1c[nH]c2ccccc12)NC(=O)c1ncn2c(=O)n(CCCl)nnc12` (stereo not drawn) had a half-maximal inhibitory concentration (IC50) in assay [1] of 3.7 µM. In assay [1], `CCOC(=O)CNC(=O)c1ncn2c(=O)n(CCCl)nnc12` returned an IC50 of 25 µM. `NCCCCC(NC(=O)c1ncn2c(=O)n(CCCl)nnc12)C(=O)O` (stereo not drawn): half-maximal inhibition in assay [2] (IC50) was put at 42 µM. With `CC(C)[C@H](NC(=O)[C@@H](NC(=O)c1ncn2c(=O)n(CCCl)nnc12)[C@@H](C)O)C(=O)NCC(=O)N[C@@H](CCCN=C(N)N)C(=O)O` (X1-TVGR-OH), the values for the IC50 in assay [2] and in assay [3] were 288 µM and more than 500 µM, respectively. The matching figures for `CC(C)[C@H](NC(=O)[C@@H](NC(=O)c1ncn2c(=O)n(CCCl)nnc12)[C@@H](C)O)C(=O)N[C@@H](CO)C(=O)N[C@@H](CCCN=C(N)N)C(=O)O` (X1-TVSR-OH): 351 µM and more than 500 µM. Turning to `NC(=O)c1ncn2c(=O)n(CCCl)nnc12` [MITOZOLOMIDE], the values for the IC50 in assay [1], in assay [2] and in assay [3] were 2.5 µM, 20 µM and 30 µM, respectively. In turn, `Cn1nnc2c(C(N)=O)ncn2c1=O` [TEMOZOLOMIDE] returned a concentration for half-maximal inhibition (IC50) in assay [1] of 5 µM.

(Values after ChEMBL document CHEMBL1135673, “Antitumor imidazotetrazines. 41. Conjugation of the antitumor agents mitozolomide and temozolomide to peptides and lexitropsins bearing DNA major and minor groove-binding structural motifs” (J Med Chem, 2002).)
